HTRA1 inh: HTRA1 serine protease inhibitors, primary screen, biochemical, fluorescence polarization, HTS; recombinant HTRA1, FP-rhodamine activity-based probe; inhibition, % at 5.96 µM; hit rate 0.5% among 340,000; in the data active means inhibition above about 36%;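 further: 0% = enzyme with DMSO and 100% = wells lacking enzyme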
Target sequence (Q92743 whole entry, looked up): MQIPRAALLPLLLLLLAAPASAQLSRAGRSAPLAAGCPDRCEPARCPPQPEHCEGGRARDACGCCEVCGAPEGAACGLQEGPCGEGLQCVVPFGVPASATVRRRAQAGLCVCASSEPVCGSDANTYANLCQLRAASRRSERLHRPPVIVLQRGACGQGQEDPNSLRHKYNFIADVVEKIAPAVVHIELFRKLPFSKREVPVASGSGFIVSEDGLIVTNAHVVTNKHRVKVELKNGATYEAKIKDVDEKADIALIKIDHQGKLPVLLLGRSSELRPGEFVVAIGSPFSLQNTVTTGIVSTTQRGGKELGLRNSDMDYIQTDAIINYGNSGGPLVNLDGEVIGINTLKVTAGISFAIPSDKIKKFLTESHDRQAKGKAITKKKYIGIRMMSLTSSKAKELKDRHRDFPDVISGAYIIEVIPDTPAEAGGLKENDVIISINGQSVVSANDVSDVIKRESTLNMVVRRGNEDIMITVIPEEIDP
PAFAH2 FP inh: PAFAH2 enzyme inhibitors, primary screen, biochemical, fluorescence polarization, human. hit rate 0.99% among 340,000. inhibition, % at 3.39 µM. recombinant PAFAH2, FP-rhodamine activity probe. AID 492956, 2010. Platelet-activating factor acetylhydrolase 2, cytoplasmic (Homo sapiens), Q99487;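 active means inhibition above the mean over all tested compounds plus 3 SD, cut at about 30% in these data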;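 further: inhibitors block probe labeling of enzyme so polarization drops; 0% = enzyme with DMSO and 100% = wells lacking PAFAH2 protein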
mABHD4 FP: ABHD4 inhibitors, primary screen, biochemical, fluorescence polarization, mouse; inhibition, % at 8.92 µM; purified mABHD4, FP-Rh probe fluorescence polarization; hit rate 0.54% among 370,000; (Lyso)-N-acylphosphatidylethanolamine lipase (Mus musculus), Q8VD66;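 active means inhibition exceeding the mean over every tested compound plus 3 SD, cut at about 30% in these data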;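 further: 0% = plate median of compound wells and 100% = S159A mutant with DMSO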
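Test system: mABHD4 protein; Read-out basis: % inhibition; Incubation: 45 min + 60 min at 25 °C; Repeats: single replicate; Technique: fluorescence polarization with parallel and perpendicular emission, 525/598 nm; Compound: 8.92 µM, single dose; Benchmarks: full inhibition S159A mutant plus DMSO, zero as sample-well median.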
PAFAH1B2 inh: PAFAH1B2 enzyme inhibitors, primary screen, biochemical, fluorescence polarization, human; Platelet-activating factor acetylhydrolase IB subunit alpha2 (Homo sapiens), P68402; recombinant PAFAH1B2, FP-rhodamine activity probe; inhibition, % at 3.39 µM; hit rate 1.2% among 340,000;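 active means inhibition above the mean of all tested compounds plus 3 SD, cut at about 24% in these data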;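 further: 0% = enzyme with DMSO and 100% = wells lacking PAFAH1B2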
Target sequence (P68402 whole entry, looked up): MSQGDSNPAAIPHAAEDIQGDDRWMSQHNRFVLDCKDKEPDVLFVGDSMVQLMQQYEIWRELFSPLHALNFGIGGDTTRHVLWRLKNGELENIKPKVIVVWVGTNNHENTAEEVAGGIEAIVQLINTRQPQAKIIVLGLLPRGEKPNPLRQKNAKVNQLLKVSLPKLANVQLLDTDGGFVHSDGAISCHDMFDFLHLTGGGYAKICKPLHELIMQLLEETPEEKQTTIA
PAFAH1B3 inh: PAFAH1B3 enzyme inhibitors, primary screen, biochemical, fluorescence polarization, human; Platelet-activating factor acetylhydrolase IB subunit alpha1 (Homo sapiens), Q15102; recombinant PAFAH1B3, FP-rhodamine probe; inhibition, % at 3.39 µM; hit rate 0.28% among 340,000;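 active means inhibition above the screen-wide average of all tested compounds plus 3 SD, cut at about 25% in these data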;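 further: 0% = enzyme with DMSO only and 100% = wells lacking PAFAH1B3 protein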
pPAFAH FP inh: pPAFAH enzyme inhibitors, primary screen, biochemical, fluorescence polarization, human; Platelet-activating factor acetylhydrolase (Homo sapiens), Q13093; recombinant pPAFAH, FP-rhodamine probe fluorescence polarization; inhibition, % at 3.39 µM; hit rate 1.5% among 330,000; AID 463082, 2010;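 active means inhibition above the mean inhibition across the screen plus 3 SD, cut at about 25% in these data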;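 further: inhibitors block binding of the rhodamine activity-based probe so polarization drops; 0% = enzyme with DMSO and 100% = wells lacking pPAFAH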
HTRA1 inh conf: HTRA1 protease inhibitors, retest, confirmation, biochemical, fluorescence polarization. inhibition, % at 5.96 µM. recombinant HTRA1, FP-rhodamine activity-based probe. shares compounds with HTRA1 inh. hit rate 66% among 1,600;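 active means mean inhibition over three repeats above a set limit taken from the earlier primary screen, cut at about 37% in these data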;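 further: 0% = HTRA1 with DMSO and 100% = wells lacking HTRA1; inhibitors block probe binding so polarization drops and inhibition rises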
mABHD4 conf: ABHD4 inhibitors, retest, confirmation, biochemical, fluorescence polarization, mouse; shares compounds with mABHD4 FP; purified mABHD4, FP-Rh probe fluorescence polarization; inhibition, % at 8.92 µM; hit rate 55% among 1,800; AID 720658, 2013;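 active means mean inhibition across replicates above the hit cutoff set in the primary screen, cut at about 30% in these data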;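 further: 0% = wild-type ABHD4 with DMSO and 100% = catalytically dead S159A mutant with DMSO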
* marks the source's active call; other numbers are inactive results; . = no result shown; + = active, no number. Only some compounds are listed: those with a hit (about 2.8% of all), similar ones and a draw of the others.

SMILES	HTRA1 inh	PAFAH2 FP inh	mABHD4 FP	PAFAH1B2 inh	PAFAH1B3 inh	pPAFAH FP inh	HTRA1 inh conf	mABHD4 conf
N#C/C(N=Nc1ccccc1O)=N\Nc1ccccc1O	68.4*	41.2*	66.7*	36.2*	49.7*	20.0	70.7*	110.4*
CCOc1ccccc1NC(=O)C(=O)CC(=O)c1cccc(OC)c1	6.3	5.0	8.7	4.3	-0.1	2.1	.	.
CCOc1ccccc1N1C(=O)CC(Nc2ccc(N3CCOCC3)cc2)C1=O (stereo unspecified)	43.9*	-2.9	45.9*	1.3	16.2	16.9	13.6	8.9
COc1ccc(/C=N/N=C2/NC(=O)C(CC(=O)O)S2)cc1OCc1ccccc1Cl (stereo unspecified)	-3.5	-1.8	1.1	2.3	-2.2	7.5	.	.
O=C1c2ccccc2-c2onc3ccc(N4CCCC4)c1c23	91.4*	87.7*	99.4*	77.1*	73.7*	.	27.3	70.1*
COc1ccc(Nc2nc(-c3cccs3)cs2)c(OC)c1	18.0	0.2	5.9	5.9	7.9	8.8	.	.
COC(=O)[C@]12C[C@H](CC(=O)NCCCN3CCCC3=O)C(=O)N(Cc3ccco3)C1=C[C@H](C(C)(C)C)O[C@@H]2C	.	.	-0.1	.	.	.	.	.
Cc1ccc(C)c(N=Cc2cc3c(cc2[N+](=O)[O-])OCO3)c1	48.1*	14.1	50.3*	-2.6	9.4	18.1	4.9	45.2*
O=C(O)c1ccc(NC2=C/C(=N/S(=O)(=O)c3cccs3)c3ccccc3C2=O)cc1	41.9*	.	36.9*	.	.	.	45.5*	78.4*
Cc1onc(-c2ccc(Cl)cc2)c1-c1ccn(S(=O)(=O)c2ccccc2)n1	.	.	-23.2	.	.	.	.	.
CCOC(=O)N1CCN(C(=O)C[C@H]2C[C@@]3(C(=O)OC)C(=C[C@H](C(C)C)O[C@@H]3C3CC3)N(Cc3ccc4c(c3)OCO4)C2=O)CC1	.	.	-1.3	.	.	.	.	.
CC(COc1cccc(OC(F)(F)F)c1)CN1CCC(C(O)(c2ccccc2)c2ccccc2)CC1 (stereo unspecified)	.	.	12.0	.	.	.	.	.
Nc1cccc2c(O)cccc12	39.5*	44.3*	42.3*	16.9	34.9*	9.6	11.9	50.8*
O=C(/C=C/c1ccc(O)c(O)c1)NC(=O)c1ccccc1O	65.0*	2.6	56.7*	6.1	7.4	3.4	62.4*	35.7*
CCCCCCCCN1C(=O)[C@@H](CC(=O)N2CCN(C(=O)c3ccco3)CC2)C[C@@]2(C(=O)OC)C1=C[C@H](COCc1ccccc1)O[C@@H]2C	.	.	-0.8	.	.	.	.	.
CC(C)=C1C(=O)NN(c2ccc(F)c(Cl)c2)C1=O	7.7	10.2	31.9*	2.0	0.0	23.3	.	8.0
Cc1cccc2sc(NC(=O)C3CCCO3)nc12 (stereo unspecified)	-6.9	-5.8	-3.2	-0.3	1.7	6.5	.	.
Nc1ccc2ccccc2c1N=Nc1ccccc1	59.3*	-2.8	39.0*	5.8	7.6	.	53.1*	38.6*
N#Cc1c(-c2ccccc2)cc(-c2ccccc2)[nH]c1=O	3.0	-7.3	-0.7	3.8	2.5	2.7	.	.
O=Cc1nc(Nc2cc(F)cc(F)c2)nc(NC2CCCC2)n1	.	.	-25.3	.	.	.	.	.
Oc1ccc(/C=N/N(c2ccccc2)c2ccccc2)cc1O	56.6*	-4.8	41.8*	1.3	3.8	68.9*	97.4*	27.4
Cn1c(=O)c(NCCc2ccccc2)c2c3c(cccc31)C(=O)c1ccccc1-2	146.1*	167.5*	198.0*	146.6*	164.9*	142.3*	149.2*	+
O=C1C=C(NCCc2cc(Br)c(O)c(Br)c2)C(=O)c2ncccc21	53.1*	37.0*	47.7*	28.1*	68.3*	.	42.8*	50.9*
COc1ccc(C2OC34CCCCC3C(C#N)(C#N)C2(C#N)C(=N)O4)cc1 (stereo unspecified)	36.3*	61.1*	33.9*	45.7*	50.3*	16.4	43.4*	52.3*
Cn1c(=O)c(NCCO)c2c3c(cccc31)C(=O)c1ccccc1-2	60.2*	58.4*	93.2*	40.8*	41.0*	95.2*	71.9*	85.0*
SMILES	HTRA1 inh	PAFAH2 FP inh	mABHD4 FP	PAFAH1B2 inh	PAFAH1B3 inh	pPAFAH FP inh	HTRA1 inh conf	mABHD4 conf
CCCCCCCCCCCCCCCC[n+]1cccc(C(=O)N(CC)CC)c1	58.3*	-4.7	43.4*	2.6	1.9	32.1*	65.0*	47.7*
Cc1ccc(C(=O)Nc2scc(-c3ccccc3)c2C(=O)O)cc1	-13.5	-8.0	1.5	5.8	13.6	-16.8	.	.
CCC[C@H]1OC(=O)[C@@H]2CCCN2C(=O)[C@H]([C@H](C)Cc2ccccc2)NC(=O)[C@@H]2CCCN2C(=O)[C@@H]2CCCN2C(=O)[C@H](C(C)C)OC(=O)[C@@H]2CCCN2C(=O)[C@H](C(C)C)NC(=O)C1(C)C	.	.	-2.8	.	.	.	.	.
Cc1cc2ncn(S(=O)(=O)N3CCOCC3)c2cc1C	0.2	1.6	-2.6	6.1	-2.2	-7.3	.	.
CC1(C)CC(=O)C(C=Nc2ccc(C(=O)c3ccccc3)cc2N=CC2=C(O)CC(C)(C)CC2=O)=C(O)C1	41.5*	-5.3	29.5*	5.9	-9.9	9.0	14.7	7.9
COC(=O)C[C@H]1CC[C@@H]2[C@H](COc3ccc(NS(C)(=O)=O)cc3C(=O)N2C)O1	.	.	7.3	.	.	.	.	.
COc1ccc(/C=C2\CCCc3c2nc2ccccc2c3C(=O)O)cc1OC	.	.	.	.	.	7.5	.	.
CC1(C)OC(C)(C)/C(=C/Nc2ccc(O)cc2)C1=O	63.5*	16.5	62.0*	1.6	16.8	21.2	20.5	25.2
Cc1c(C)c2ccc(O)c(CN3CCCC3)c2oc1=O	7.0	-1.4	5.7	2.3	1.0	1.3	.	.
O=C1c2ccccc2-c2onc3c(N4CCN(CCO)CC4)cc(N4CCN(C(=O)c5ccco5)CC4)c1c23	67.0*	-108.9	35.1*	-57.9	-77.8	29.1*	72.1*	43.4*
CCC(=O)N(Cc1ccccc1)c1ccccc1C(=O)Nc1cc(OC)ccc1OC	.	.	2.8	.	.	.	.	.
O=C(N/N=C/c1cc2c3c(c1O)CCCN3CCC2)c1ccccc1O	51.1*	15.4	44.2*	11.7	17.9	.	58.1*	22.2
OCCN(CCO)c1ccc2ccccc2c1	6.5	4.3	-1.0	-0.4	4.3	7.7	.	.
CN(CC(=O)Nc1ccccc1Cl)C(=O)COC(=O)CSc1ccc(F)cc1	2.5	0.1	-3.0	14.9	-4.0	22.6	.	.
